These results are taken from ChEMBL document CHEMBL4052637, “Discovery and Characterization of R/S-N-3-Cyanophenyl-N'-(6-tert-butoxycarbonylamino-3,4-dihydro-2,2-dimethyl-2H-1-benzopyran-4-yl)urea, a New Histone Deacetylase Class III Inhibitor Exerting Antiproliferative Activity against Cancer Cell Lines” (J Med Chem, 2017).

One may read the GI50 as the concentration that inhibits growth by half. Usually IC50 stands for the midpoint of a concentration-inhibition curve. A low value points to higher potency.

Activity calls are given as the source filed them. The rule behind the calls is not given here.

Assay [1] relates to U-373MG ATCC. The assay can be described thus: Inhibition of spheroid forming capacity of human U373 cells assessed as decrease in volume of multicellular tumor spheroids at 5 to 10 uM treated for 24 hrs measured after 96 hrs by bright field microscopic method. The class given is functional, cell-based. A digest of the protocol:
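Spheroids formed from 1 × 10^3 cells in 25 μL. Cells were pretreated 24 h with compound then left untreated 96 h, or untreated spheroids were cultured 96 h with compound. Surface measured from bright-field images; volume in voxels from 3D plots after image segmentation. Mean ± SD of three independent experiments.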

Assay [2] has as its system U-373MG ATCC. Kind of assay: Antiproliferative activity against human U373 cells transfected with SIRT1/2 siRNA at IC50 for MTT assay after 72 hrs by time-lapse videomicroscopy. The class given is functional, cell-based. For orientation: Tetrazolium dyes change colour on reduction, which living cells bring about.
Assay [3] concerns the target T1, NAD-dependent protein deacetylase sirtuin-1 (Homo sapiens) (UniProt Q96EB6).
T1 sequence (whole entry): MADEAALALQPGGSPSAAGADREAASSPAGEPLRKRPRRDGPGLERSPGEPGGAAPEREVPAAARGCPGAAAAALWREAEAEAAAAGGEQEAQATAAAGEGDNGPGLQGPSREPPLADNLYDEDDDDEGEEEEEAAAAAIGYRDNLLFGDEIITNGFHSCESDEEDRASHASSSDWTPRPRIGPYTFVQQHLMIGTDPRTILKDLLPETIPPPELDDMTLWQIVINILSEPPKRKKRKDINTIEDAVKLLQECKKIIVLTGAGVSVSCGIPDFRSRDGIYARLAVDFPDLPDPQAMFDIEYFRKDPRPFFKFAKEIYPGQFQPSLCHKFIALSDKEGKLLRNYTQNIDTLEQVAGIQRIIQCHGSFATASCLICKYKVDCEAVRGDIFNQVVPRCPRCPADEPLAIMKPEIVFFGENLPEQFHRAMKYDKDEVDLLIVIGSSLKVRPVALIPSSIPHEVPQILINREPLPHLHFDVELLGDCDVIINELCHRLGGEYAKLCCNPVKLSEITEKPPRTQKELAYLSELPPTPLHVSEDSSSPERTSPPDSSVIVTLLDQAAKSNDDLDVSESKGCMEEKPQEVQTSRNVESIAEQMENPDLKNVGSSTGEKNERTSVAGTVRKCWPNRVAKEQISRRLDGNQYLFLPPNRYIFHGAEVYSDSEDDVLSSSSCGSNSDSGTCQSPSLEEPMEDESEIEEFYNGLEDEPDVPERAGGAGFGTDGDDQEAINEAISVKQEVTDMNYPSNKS
Kind of assay: Inhibition of SIRT1 in human Hs683 cells assessed as increase of histone H4 acetylation at 2.5 uM after 8 hrs by Western blotting method relative to control. The class given is cell-based. A general note: A western blot detects proteins with antibodies after separation by electrophoresis.

Assay [4] relates to U-373MG ATCC. The assay can be described thus: Cell cycle arrest in human U373 cells assessed as accumulation at sub-G1 phase at IC50 for MTT assay after 24 to 48 hrs by propidium iodide staining-based flow cytometry. The class given is functional. A digest of the protocol:
(§1)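 Cells were exposed to compound at the IC50 for each line from the 72 h MTT assay, or to a reference HDAC inhibitor at 2 μM. Cell cycle distribution was analyzed after 24 and 48 h. Results are mean ± SD of three independent experiments, with p values against control cells.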

The test system of assay [5] is U-373MG ATCC. The assay can be described thus: Cell cycle arrest in human U373 cells assessed as accumulation at G2/M phase at 2 uM after 24 to 48 hrs by propidium iodide staining-based flow cytometry. The class given is functional. The conditions noted are these: 7.5 uM, in the assay text read “at 7.5 uM” for “at 2 uM”. A digest of the protocol: as §1
In general terms: A flow cytometer gives signals particle by particle.

In a further assay the test system is SK-MEL-28. Kind of assay: Growth inhibition of human SK-MEL-28 cells after 48 hrs by SRB assay. The class given is functional. The conditions noted are these: SK-MEL-28, 48 h.
The subject of another assay is KBC1. The assay can be described thus: Antiproliferative activity against human KBC1 cells overexpressing ABCB1 after 72 hrs by MTT assay. Type of assay: functional, cell-based. A digest of the protocol:
(§2)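 MTT assay: cells in RPMI 1640 with 10% heat-inactivated FCS at 37 °C and 5% CO2 were seeded 24 h before treatment. They were exposed 72 h to compound at 0.01–100 μM, with DMSO as solvent.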

For assay [6], the system named is Hs 683. Kind of assay: Cell cycle arrest in human Hs683 cells assessed as accumulation at sub-G1 phase at IC50 for MTT assay after 24 to 48 hrs by propidium iodide staining-based flow cytometry. The class given is functional. A digest of the protocol:
as §1

The test system of another assay is MDA-MB-231. Kind of assay: Growth inhibition of human MDA-MB-231 cells after 48 hrs by SRB assay. Type of assay: functional. The note with it: MDA-MB-231, 48 h.
A short description of assay [7]: Antiproliferative activity against human U373 cells after 72 hrs by MTT assay. Type of assay: functional, cell-based, U-373MG ATCC. The conditions noted are these: U373 MG. A digest of the protocol: as §2
In assay [8] the target is T1, NAD-dependent protein deacetylase sirtuin-1 (Homo sapiens). Kind of assay: Inhibition of SIRT1 in human U373 cells assessed as increase of histone H4 acetylation at 10 uM after 8 hrs by Western blotting method relative to control. The class given is cell-based.
Assay [9] deals with T2, NAD-dependent protein deacetylase sirtuin-2 (Homo sapiens) (UniProt Q8IXJ6).
T2 sequence (whole entry): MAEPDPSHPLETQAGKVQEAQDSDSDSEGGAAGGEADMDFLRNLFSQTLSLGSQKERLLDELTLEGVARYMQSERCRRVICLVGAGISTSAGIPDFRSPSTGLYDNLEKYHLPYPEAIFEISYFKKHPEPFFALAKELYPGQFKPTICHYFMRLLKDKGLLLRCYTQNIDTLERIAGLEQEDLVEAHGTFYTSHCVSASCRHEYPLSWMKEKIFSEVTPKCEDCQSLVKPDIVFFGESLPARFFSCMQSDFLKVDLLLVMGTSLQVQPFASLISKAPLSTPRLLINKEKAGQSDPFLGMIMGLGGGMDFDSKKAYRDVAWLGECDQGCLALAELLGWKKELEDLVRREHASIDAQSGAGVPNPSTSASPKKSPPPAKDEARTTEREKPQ
The assay can be described thus: Inhibition of SIRT2 in human U373 cells assessed as increase of alpha-tubulin acetylation at 1 uM after 8 hrs by Western blotting method relative to control. The class given is cell-based.

In assay [10] the target is T1, NAD-dependent protein deacetylase sirtuin-1 (Homo sapiens). Kind of assay: Inhibition of SIRT1 in human U373 cells assessed as increase of histone H4 acetylation at 2.5 uM after 8 hrs by Western blotting method relative to control. The class given is cell-based.
The test system of the next assay is MDA-MB-468. Kind of assay: Growth inhibition of human MDA-MB-468 cells after 48 hrs by SRB assay. The note with it: MDA-MB-468, 48 h. Type of assay: functional.
Assay [11] concerns Hs 683. Kind of assay: Cell cycle arrest in human Hs683 cells assessed as accumulation at G1 phase at IC50 after 24 to 48 hrs by propidium iodide staining-based flow cytometry. Type of assay: functional. An outline of the steps:
as §1

The subject of the next assay is SF-295. The assay can be described thus: Growth inhibition of human SF295 cells after 48 hrs by SRB assay. The conditions noted are these: SF-295, 48 h. Type of assay: functional.
Assay [12] has as its system Hs 683. The assay can be described thus: Cell cycle arrest in human Hs683 cells assessed as accumulation at G2/M phase at 2 uM after 24 to 48 hrs by propidium iodide staining-based flow cytometry. The note with it: 5.8 uM, in the assay text read “at 5.8 uM” for “at 2 uM”. Type of assay: functional. A digest of the protocol: as §1
Assay [13] is described as follows: Cytostatic activity against human U373 cells at 10 uM after 72 hrs by quantitative videomicroscopy relative to control. Type of assay: functional, U-373MG ATCC. A digest of the protocol: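 Cells were grown in 25 cm2 flasks, and phase-contrast images were recorded every 4 min over 72 h, in triplicate. Global growth is cell count on the last image divided by cell count on the first, at 24, 48 and 72 h. The GGR index is treated GG divided by control GG.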

In another assay the test system is NCI-H226. The assay can be described thus: Growth inhibition of human NCI-H226 cells after 48 hrs by SRB assay. The note with it: NCI-H226, 48 h. The class given is functional.
A further assay concerns SN12C. The assay can be described thus: Growth inhibition of human SN12C cells after 48 hrs by SRB assay. Type of assay: functional.

Regarding `CC(C)(C)OC(=O)Nc1ccc2c(c1)C(NC(=O)Nc1cccc(C#N)c1)CC(C)(C)O2` (stereo not given), the inhibition result in the assay with U-373MG ATCC [1] was “Active”. For the same compound, the result with U-373MG ATCC [2], with U-373MG ATCC [5], in the assay on KBC1, with Hs 683 [11] and with Hs 683 [12] was Active. Besides, the fold change (FC) came out at 1.9 in assay [3], 4.1 in assay [8], 0.9 in assay [9] and 1 in assay [10]. For the same compound, the result in the assay with U-373MG ATCC [4] and in the assay on Hs 683 [6] was inactive. The GI50 is 6.46 µM in the assay on SK-MEL-28; 4.27 µM with MDA-MB-231; 0.269 µM in the assay with MDA-MB-468; 2.29 µM in the assay on SF-295; 2 µM in the assay with NCI-H226; 5.5 µM in the assay on SN12C. Moreover, the IC50 in assay [7] lay in the range of 6 to 7.5 µM. This compound gave an Activity in assay [13] of 70%.
